Source: ChEMBL document CHEMBL4334465, “SAR Studies on Aromatic Acylhydrazone-Based Inhibitors of Fungal Sphingolipid Synthesis as Next-Generation Antifungal Agents” (J Med Chem, 2019)
Converted amounts (≈) assume the structure as drawn. The source made the active and inactive calls. The rule behind the calls is not given here.

Key:
Cryptococcus neoformans [1] = assay: Antifungal activity against Cryptococcus neoformans H99 measured after 24 to 72 hrs; type: functional; details: var grubii H99
Outline: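 Modified CLSI broth microdilution with inoculum per M27A3. Compounds were serially diluted 32 to 0.03 μg/mL. Media: C. neoformans in HEPES-buffered YNB without amino acids (pH 7.0, 2% glucose); Candida strains in YNB without ammonium sulfate or amino acids plus 1% asparagine (pH 7.0, 2% glucose); A. fumigatus in RPMI (pH 7.0, 2% glucose).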

Cryptococcus neoformans [2] = assay: Fungicidal activity against Cryptococcus neoformans H99 measured after 6 hrs by time-kill assay; type: functional, var grubii H99
Outline: (§1)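 Overnight C. neoformans washed in PBS and resuspended in HEPES-buffered YNB, pH 7.4. 2 × 10⁴ cells exposed to a range of drug concentrations in 10 mL with 0.5% DMSO final, at 37°C, 5% CO₂, shaking at 200 rpm. Aliquots sampled over 96 h, diluted and plated on YPD; CFU counted after 48 h at 30°C.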

A549 = assay: Cytotoxicity against human A549 cells after 24 to 48 hrs by MTT assay; type: functional; details: read-out: LD50 (the source's name)
Outline: (§2)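 A549 and HepG2 kept in DMEM with 10% FBS and 1% pen-strep. At passage 7, seeded at 10⁵ cells/well and allowed to adhere 14 h. Compound added at 0.03–128 μg/mL, untreated wells as controls. Incubation 37°C, 5% CO₂ for 24 or 48 h. MTT (5 mg/mL in PBS) added for 4 h, formazan dissolved in DMSO, OD570.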

HepG2 = assay: Cytotoxicity against human HepG2 cells after 24 to 48 hrs by MTT assay; type: functional; details: read-out: LD50 (the source's name); outline: as §2
[3] = Selectivity index, ratio of LD50 for human A549 cells to MIC80 for Cryptococcus neoformans H99; type: toxicity; details: read-out: Selectivity Index
Outline: (§3)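 SI = LD₅₀/MIC₈₀. Cytotoxicity: A549 or HepG2 cells (DMEM, 10% FBS, passage 7, 10⁵ cells/well) adhered 14 h, then exposed to 0.03–128 μg/mL for 24 or 48 h at 37°C, 5% CO₂; MTT 4 h, formazan dissolved in DMSO, read at 570 nm. MIC₈₀ against C. neoformans from broth microdilution in HEPES-buffered YNB, pH 7.0.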

[4] = Selectivity index, ratio of LD50 for human HepG2 cells to MIC80 for Cryptococcus neoformans H99; type: toxicity; details: read-out: Selectivity Index; outline: as §3
Cryptococcus neoformans [5] = assay: Fungicidal activity against Cryptococcus neoformans H99 measured after 96 hrs by time-kill assay; type: functional, var grubii H99; outline: as §1
Cryptococcus neoformans [6] = assay: Fungicidal activity against Cryptococcus neoformans H99 measured after 72 hrs by time-kill assay; type: functional, var grubii H99; outline: as §1
Cryptococcus neoformans [7] = assay: Fungicidal activity against Cryptococcus neoformans H99 measured after 12 hrs by time-kill assay; type: functional, var grubii H99; outline: as §1
Cryptococcus neoformans [8] = assay: Fungistatic activity against Cryptococcus neoformans H99 by time-kill assay; type: functional, organism-based; details: var grubii H99; outline: as §1

Structure (SMILES) | MIC80 (Cryptococcus neoformans [1]) [µg/mL] | MFC100 (Cryptococcus neoformans [2]) [µg/mL] | CC50 (A549) [µg/mL] | CC50 (HepG2) [µg/mL] | selectivity ratio [3] | selectivity ratio [4] | MFC100 (Cryptococcus neoformans [5]) [µg/mL] | MFC100 (Cryptococcus neoformans [6]) [µg/mL] | MFC100 (Cryptococcus neoformans [7]) [µg/mL] | Activity (Cryptococcus neoformans [8])
O=C(N/N=C/c1cc(Br)cc(Br)c1O)c1ccc(OC(F)F)cc1 | 0.12 (≈ 0.259 µM) | 1 (≈ 2.15 µM) | 16 (≈ 34.5 µM) | 16 (≈ 34.5 µM) | 133 | 133 |  |  |  | 
O=C(N/N=C/c1cccc(Cl)c1O)c1cccc(C(F)(F)F)c1 | 1 (≈ 2.92 µM) |  | 32 (≈ 93.4 µM) | 32 (≈ 93.4 µM) | 32 | 32 | 2 (≈ 5.84 µM) |  |  | 
O=C(N/N=C/c1cc(OC(F)(F)F)ccc1O)c1ccc(Br)cc1 | 0.25 (≈ 0.62 µM) |  | 16 (≈ 39.7 µM) | 64 (≈ 159 µM) | 64 | 256 |  | 1 (≈ 2.48 µM) |  | 
O=C(N/N=C/c1cc(Cl)ccc1O)c1ccc(Br)cc1Br | 0.25 (≈ 0.578 µM) |  | 64 (≈ 148 µM) | 64 (≈ 148 µM) | 256 | 256 |  |  | 1 (≈ 2.31 µM) | 
O=C(N/N=C/c1c(O)ccc2ccccc12)c1ccc(Br)c(Br)c1 | 0.12 (≈ 0.268 µM) |  | 4 (≈ 8.93 µM) | 16 (≈ 35.7 µM) | 33.3 | 133 |  |  |  | Active
CN(C)c1ccc(C(=O)N/N=C/c2cc(Br)cc(Br)c2O)cc1 | 0.5 (≈ 1.13 µM) |  | 16 (≈ 36.3 µM) | 16 (≈ 36.3 µM) | 32 | 32 |  |  |  | Active
O=C(N/N=C/c1cc(Br)cc(Br)c1O)c1ccc(OC(F)(F)F)cc1 | 0.5 (≈ 1.04 µM) |  | 64 (≈ 133 µM) | 16 (≈ 33.2 µM) | 128 | 32 |  | 4 (≈ 8.3 µM) |  | 
O=C(N/N=C/c1cc(Cl)ccc1O)c1cc(Br)cc(Br)c1 | 0.12 (≈ 0.277 µM) |  | 16 (≈ 37 µM) | 16 (≈ 37 µM) | 133 | 133 |  |  | 1 (≈ 2.31 µM) | 
O=C(N/N=C/c1cc(F)ccc1O)c1ccc(Br)cc1Br | 1 (≈ 2.4 µM) |  | 16 (≈ 38.5 µM) | 16 (≈ 38.5 µM) | 16 | 16 | 2 (≈ 4.81 µM) |  |  | 
O=C(N/N=C/c1cc(Br)cc(Br)c1O)c1ccc(C(F)(F)F)cc1 | 0.12 (≈ 0.257 µM) |  | 4 (≈ 8.58 µM) | 8 (≈ 17.2 µM) | 33.3 |  |  |  | 1 (≈ 2.15 µM) | 
O=C(N/N=C/c1cc(Br)ccc1O)c1ccccc1C(F)(F)F | 1 (≈ 2.58 µM) |  | 16 (≈ 41.3 µM) | 16 (≈ 41.3 µM) | 16 | 16 |  | 1 (≈ 2.58 µM) |  | 
O=C(N/N=C/c1ccc(Br)cc1O)c1cc(Br)ccc1Br | 0.12 (≈ 0.252 µM) | 0.25 (≈ 0.524 µM) | 32 (≈ 67.1 µM) | 16 (≈ 33.5 µM) | 267 | 133 |  |  |  | 
O=C(N/N=C/c1cccc(Br)c1O)c1cccc(F)c1 | 1 (≈ 2.97 µM) |  | 16 (≈ 47.5 µM) | 16 (≈ 47.5 µM) | 16 | 16 |  |  | 2 (≈ 5.93 µM) | 
N#Cc1ccc(C(=O)N/N=C/c2cc(Br)cc(Br)c2O)cc1 | 0.06 (≈ 0.142 µM) |  | 64 (≈ 151 µM) | 16 (≈ 37.8 µM) | 1070 | 267 |  | 1 (≈ 2.36 µM) |  | 
O=C(N/N=C/c1cc(Br)ccc1O)c1ccc(OC(F)(F)F)cc1 | 0.06 (≈ 0.149 µM) |  | 4 (≈ 9.92 µM) | 16 (≈ 39.7 µM) | 66.6 | 267 |  |  | 1 (≈ 2.48 µM) | 
O=C(N/N=C/c1ccc(Br)cc1O)c1ccc(Br)c(Br)c1 | 0.12 (≈ 0.252 µM) |  | 4 (≈ 8.39 µM) | 8 (≈ 16.8 µM) | 33.3 | 66.6 |  | 0.5 (≈ 1.05 µM) |  | 
O=C(N/N=C/c1cc(Br)cc(Br)c1O)c1cccc(OC(F)F)c1 | 0.12 (≈ 0.259 µM) |  | 16 (≈ 34.5 µM) | 16 (≈ 34.5 µM) | 133 | 133 | 0.25 (≈ 0.539 µM) |  |  | 
CN(C)c1ccc(C(=O)N/N=C/c2ccc(Br)cc2O)cc1 | 0.25 (≈ 0.69 µM) |  | 16 (≈ 44.2 µM) | 16 (≈ 44.2 µM) | 64 | 64 |  |  |  | Active
O=C(N/N=C/c1cc(Br)ccc1O)c1ccc(OC(F)F)cc1 | 0.25 (≈ 0.649 µM) |  | 32 (≈ 83.1 µM) | 16 (≈ 41.5 µM) | 128 | 64 |  | 2 (≈ 5.19 µM) |  | 
O=C(N/N=C/c1cc(C(F)(F)F)ccc1O)c1cccc(Br)c1 | 0.5 (≈ 1.29 µM) |  | 16 (≈ 41.3 µM) | 16 (≈ 41.3 µM) | 32 | 32 |  |  |  | Active
O=C(N/N=C/c1ccc(Br)cc1O)c1ccc(Br)cc1 | 0.06 (≈ 0.151 µM) |  | 16 (≈ 40.2 µM) | 32 (≈ 80.4 µM) | 267 | 533 | 0.25 (≈ 0.628 µM) |  |  | 
O=C(N/N=C/c1cc(Br)ccc1O)c1cc(Br)cc(Br)c1 | 0.06 (≈ 0.126 µM) |  | 16 (≈ 33.5 µM) | 16 (≈ 33.5 µM) | 267 | 267 |  |  |  | Active
Cc1ccc(O)c(/C=N/NC(=O)c2ccc(Br)c(Br)c2)c1 | 0.12 (≈ 0.291 µM) |  | 16 (≈ 38.8 µM) | 16 (≈ 38.8 µM) | 133 | 133 |  | 0.5 (≈ 1.21 µM) |  | 
O=C(N/N=C/c1cc(Br)cc(Br)c1O)c1cnc2ccccc2c1 | 0.25 (≈ 0.557 µM) |  | 32 (≈ 71.3 µM) | 32 (≈ 71.3 µM) | 128 | 128 |  |  |  | Active
O=C(N/N=C/c1cc(Cl)cc(Cl)c1O)c1ccc(Br)cc1Br | 1 (≈ 2.14 µM) | 0.5 (≈ 1.07 µM) | 128 (≈ 274 µM) | 64 (≈ 137 µM) | 128 | 64 |  |  |  | 
O=C(N/N=C/c1cc(Br)ccc1O)c1ccc(Br)c(Br)c1 | 0.25 (≈ 0.524 µM) |  | 8 (≈ 16.8 µM) | 8 (≈ 16.8 µM) | 32 | 32 |  | 1 (≈ 2.1 µM) |  | 
O=C(N/N=C/c1cc(Br)ccc1O)c1ccc(OC(F)(F)F)cc1F | 0.5 (≈ 1.19 µM) |  | 64 (≈ 152 µM) | 8 (≈ 19 µM) | 128 | 16 |  | 0.5 (≈ 1.19 µM) |  | 
O=C(N/N=C/c1cc(F)ccc1O)c1ccc(Br)cc1 | 1 (≈ 2.97 µM) |  | 8 (≈ 23.7 µM) | 16 (≈ 47.5 µM) | 8 | 16 | 4 (≈ 11.9 µM) |  |  | 
